Screening results (PubChem)
PREPL inh – inhibits the human prolyl oligopeptidase-like enzyme | inhibition, % at 5.96 µM | recombinant PREPL, fluorescence polarization activity-based probe | AID 2751 | Q4J6C6 | 0.68% of 320,000 active; in the data active = inhibition above about 43%;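 note: 0% = enzyme with DMSO and 100% = wells lacking enzyme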
Beta apoptosis – blocks beta cell apoptosis; 0.8% of 300,000 active; AID 435005; INS-1E cytokine-induced death, ATP luminescence, 48 h; percent of positive-control rescue, neutral wells zero; protection from apoptosis, % (no concentration beside the values);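 active = Every replicate reaches about 75%, or at least half do and their mean reaches it too, limit read from the data; inconclusive = At least half of replicates reach the limit but their mean does not; inactive = Under half of replicates reach the limit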;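 note: 0% = cytokine-treated negative control wells and 100% = positive control rescue; higher means more ATP so stronger rescue from cytokine killing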
GRIN3A LBD mod – modulators (binders) of human NR3A ligand-binding domain; NR3A LBD differential scanning fluorimetry, Tm shift; 0% = protein alone, 100% = glycine-bound protein; Tm shift relative to glycine control, % at 25 µM; 2.5% of 340,000 active; AID 1259313;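 active = melting temperature shift of at least 10% of the positive control shift, at one fixed dose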
CHOP inh – blocks CHOP induction under ER stress; AID 2732; CHO-K1 CHOP-promoter luciferase, tunicamycin-induced, 15-18 h; 3.8% of 220,000 active; inhibition, % at 10 µM;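 active = compounds that reduced the stress-induced luciferase reporter signal by more than about 70% of percent inhibition, limit read from the data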;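 note: 0% = tunicamycin plus vehicle and 100% = wells without tunicamycin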
CSC inhib – blocks cancer stem cells; inhibition, % at 7.5 µM; 1.1% of 300,000 active; cancer stem cell-like cells viability, luminescence; AID 2717; in the data active = inhibition above about 75%; inconclusive = no clear call, values can overlap the other calls; tested in HMLE shEcad cells
T cruzi repl – T. cruzi replication inhibition. T. cruzi beta-gal in NIH3T3, luminescence, 90 h. inhibition, % (concentration not given with the values). 1.4% of 300,000 active. AID 1885;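 active = mean inhibition across valid replicates above about 55%, limit read from the data; inconclusive = mean below that limit but half or more replicates reach it; inactive = mean below it, under half of replicates reach it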;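 note: signal also drops with host cell toxicity which is not excluded here; 0% = plate median of DMSO wells and 100% = zero luminescence signal; higher percent means less beta-gal luminescence so fewer parasites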
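Read-out: Parasite load inhibition, % | Test system: Mouse NIH/3T3 fibroblasts infected with β-gal-expressing T. cruzi Tulahuen C4 | Amount: 5,000 cells/well | Medium: DMEM, 2% fetal bovine serum | Signal: GalScreen β-gal luminescence, detergent lysis, 60 min | Timing: 3 h attach, ≥90 h co-culture | Also added: Tulahuen C4 trypomastigotes, 5000/well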
Active calls of the source: *; ? = inconclusive; nt = not tested or not shown. Compounds with a hit are over-represented: about 6.7% of the library has one in this group of screens.

SMILES | PREPL inh | Beta apoptosis | GRIN3A LBD mod | CHOP inh | CSC inhib | T cruzi repl
COC(=O)Oc1c(Br)c(=O)oc2ccccc12 | -8 | nt | 1 | 85* | -13 | -8
CC(C)Oc1ccc(S(=O)(=O)N2CCCCC2)cc1NC(=O)CN1CCCC1c1cccs1 (centres undefined) | 5 | 92* | -3 | nt | 12 | nt
Cc1cc(NC(=O)Cc2ccccc2)ccc1NC(=O)c1cccs1 | 4 | -6 | 0 | 8 | 3 | nt
COC(=O)c1sc(N/N=C/c2ccc(C(C)C)cc2)nc1C | 22 | -6 | 1 | nt | 26 | 64*
COc1cc(/C=N/Nc2nc3ccccc3s2)ccc1OC(=O)c1ccccc1F | 33 | -4 | -11 | 40 | 6 | -17
CCOc1cc(/C=N/NC(=O)CNc2cccc(C)c2)ccc1OC(=O)c1ccccc1 | 17 | 7 | 6 | 39 | -2 | 10
Cc1nn(-c2ccccc2)c2c1C(c1ccccc1)C(C#N)=C(N)O2 (centres undefined) | -2 | -6 | -8 | 13 | -14 | -7
Oc1c(Cl)cc(Cl)cc1CNc1nc2ccccc2[nH]1 | 4 | -2 | 10* | nt | 34 | -10
COc1ccc(C2CC(c3c(O)cc(C)oc3=O)=NCCS2)c(OC)c1 (centres undefined) | 14 | nt | -1 | nt | 80* | nt
CCN(CC)CCN(C(=O)CCOc1ccccc1)c1nc2c(F)cc(F)cc2s1 | 15 | -4 | 1 | 9 | 3 | 56*
CCOC(=O)c1ccccc1NC(=O)c1c(F)c(F)c(F)c(F)c1F | 10 | -2 | 1 | 73* | 0 | -12
CCCC(=O)NC(c1ccc(N(C)C)cc1)c1c(O)ccc2ccccc12 (centres undefined) | 8 | -6 | 7 | 14 | -5 | 2
Cc1cccc(NS(=O)(=O)c2cc(C(=O)N3CCc4ccccc4C3)ccc2Cl)c1C | -6 | 10 | -16 | 19 | 7 | 60*
COc1ccc(-n2cc(-c3ccccc3)c3c(NCCCN4CCOCC4)ncnc32)cc1 | 24 | -7 | -4 | 5 | 64 | -8
Cc1ccc(NC(=S)Nc2cc(-c3ccccc3)[nH]n2)cc1Cl | -9 | 11 | 24* | 84* | 3 | nt
COc1cc2c(cc1NC(=O)Cn1cnc3c1c(=O)n(C)c(=O)n3C)oc1ccccc12 | nt | nt | nt | 47 | nt | -1
Nc1nc2ccccc2n1/N=C/c1ccc([N+](=O)[O-])s1 | 18 | 108* | -1 | 67 | 5 | 50
COc1cc(C)c(CNc2cc(C)cc(C)c2)cc1C | 3 | -5 | 20* | 52 | -2 | 6
CCCOc1ccc(CNC(=O)C2CCN(C(=O)N3CCOc4ccccc43)CC2)cc1 | -7 | 12 | 0 | nt | 0 | 5
Cc1c(C(=O)C(=O)NCc2cccs2)c2ccccc2n1C | 15 | -7 | 0 | 37 | -7 | -13
Cc1ccc(CN(C)C(=O)CSc2nnc3n2CCCCC3)c(C)c1 | 18 | -2 | 1 | nt | nt | nt
Cc1nc2ccccc2n1CCc1nc2c3ccccc3nc(SCC#N)n2n1 | -4 | -3 | nt | -26 | -2 | -2
c1ccc(-c2nn3c(C4CCCCC4)nnc3s2)cc1 | 8 | 0 | 0 | 78* | 3 | 8
CC(C)c1ccccc1NC(=O)COC(=O)c1cccnc1 | -5 | -1 | -1 | nt | -13 | 0
O=C(NCc1cc([N+](=O)[O-])ccc1O)c1cccnc1Sc1ccccc1Cl | -2 | 4 | -6 | nt | -2 | -17
O=c1c(O)c(-c2ccccc2)oc2cc(O)cc(O)c12 | -10 | nt | 11* | nt | nt | nt
O=C(COC(=O)COc1ccc(Br)cc1)NCCC1=CCCCC1 | 4 | -10 | 12* | 23 | -14 | -1
COc1ccc(Nc2cc(Nc3cccc(OC)c3)ncn2)cc1 | 21 | -2 | 27* | nt | 49 | 43
Cc1ccc(Oc2c(F)c(F)nc(N3CCCC3)c2F)cc1 | 5 | 3 | 13* | 48 | 18 | 13
Cc1cc(C)cc(-c2nnc(SCc3ccc(C(=O)O)cc3)o2)c1 | 9 | -4 | 5 | -8 | 2 | -7
